# Test results published in ChEMBL document CHEMBL1944509, “Methyl-monofluorination of ibuprofen selectively increases its inhibitory activity toward cyclooxygenase-1 leading to enhanced analgesic activity and reduced gastric damage in vivo” (Bioorg Med Chem Lett, 2011).
# Activity calls are given as the source filed them. The calls are words filed in the database; no cut-off is given here.
# Key:
# [1] = Plasma concentration in ICR mouse at 5 mg/kg, iv after 0.5 hrs by HPLC/MS/MS analysis; assay type: ADME, organism-based; set-up: dose 5 mg/kg, route intravenous
# [2] = Mean residence time (0 to infinity) in ICR mouse at 5 mg/kg, iv; assay type: ADME, organism-based; set-up: dose 5 mg/kg, route intravenous; settings: in vivo
# Procedure, shortened: (§1)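 ICR mice given drug intravenously at 5 mg/kg or orally at 10 mg/kg. Parameters are taken from the plasma concentration–time profile: AUC(0–t), AUC(0–∞), MRT, Cmax and bioavailability.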
# Nucleic Acid [3] = experiment: Ratio of drug level in brain to plasma in ICR mouse at 10 mg/kg, po after 1 hr by HPLC/MS/MS analysis; assay type: ADME, organism-based; set-up: dose 10 mg/kg, route oral
# [4] = Cmax in ICR mouse at 5 mg/kg, iv; assay type: ADME, organism-based; set-up: dose 5 mg/kg, route intravenous; settings: in vivo; procedure, shortened: as §1
# [5] = Plasma concentration in ICR mouse at 5 mg/kg, iv after 0.083 hrs by HPLC/MS/MS analysis; assay type: ADME, organism-based; set-up: dose 5 mg/kg, route intravenous
# [6] = Drug level in ICR mouse brain at 5 mg/kg, iv after 0.5 hrs by HPLC/MS/MS analysis; assay type: ADME, organism-based; set-up: dose 5 mg/kg, route intravenous; settings: read-out: Drug uptake
# [7] = Plasma concentration in ICR mouse at 10 mg/kg, po after 0.5 hrs by HPLC/MS/MS analysis; assay type: ADME, organism-based; set-up: dose 10 mg/kg, route oral
# Nucleic Acid [8] = experiment: Ratio of drug level in brain to plasma in ICR mouse at 10 mg/kg, po after 0.5 hrs by HPLC/MS/MS analysis; assay type: ADME, organism-based; set-up: dose 10 mg/kg, route oral
# [9] = Plasma concentration in ICR mouse at 5 mg/kg, iv after 2 hrs by HPLC/MS/MS analysis; assay type: ADME, organism-based; set-up: dose 5 mg/kg, route intravenous
# [10] = Drug level in ICR mouse brain at 5 mg/kg, iv after 0.083 hrs by HPLC/MS/MS analysis; assay type: ADME, organism-based; set-up: dose 5 mg/kg, route intravenous; settings: read-out: Drug uptake
# [11] = Drug level in ICR mouse brain at 5 mg/kg, iv after 0.25 hrs by HPLC/MS/MS analysis; assay type: ADME, organism-based; set-up: dose 5 mg/kg, route intravenous; settings: read-out: Drug uptake
# [12] = Plasma concentration in ICR mouse at 10 mg/kg, po after 1 hr by HPLC/MS/MS analysis; assay type: ADME, organism-based; set-up: dose 10 mg/kg, route oral
# Nucleic Acid [13] = experiment: Ratio of drug level in brain to plasma in ICR mouse at 5 mg/kg, iv after 0.25 hrs by HPLC/MS/MS analysis; assay type: ADME, organism-based; set-up: dose 5 mg/kg, route intravenous
# [14] = AUC (0 to infinity) in ICR mouse at 10 mg/kg, po; assay type: ADME, organism-based; set-up: time infinity, dose 10 mg/kg, route oral; settings: plasma; procedure, shortened: as §1
# [15] = Mean residence time (0 to infinity) in ICR mouse at 10 mg/kg, po; assay type: ADME, organism-based; set-up: dose 10 mg/kg, route oral; settings: in vivo; procedure, shortened: as §1
# [16] = Drug level in ICR mouse brain at 5 mg/kg, iv after 1 hr by HPLC/MS/MS analysis; assay type: ADME, organism-based; set-up: dose 5 mg/kg, route intravenous; settings: read-out: Drug uptake
# Nucleic Acid [17] = experiment: Ratio of drug level in brain to plasma in ICR mouse at 5 mg/kg, iv after 2 hrs by HPLC/MS/MS analysis; assay type: ADME, organism-based; set-up: dose 5 mg/kg, route intravenous
# [18] = Plasma concentration in ICR mouse at 10 mg/kg, po after 4 hrs by HPLC/MS/MS analysis; assay type: ADME, organism-based; set-up: dose 10 mg/kg, route oral
# [19] = Drug level in ICR mouse brain at 5 mg/kg, iv after 2 hrs by HPLC/MS/MS analysis; assay type: ADME, organism-based; set-up: dose 5 mg/kg, route intravenous; settings: read-out: Drug uptake
# [20] = Plasma concentration in ICR mouse at 10 mg/kg, po after 8 hrs by HPLC/MS/MS analysis; assay type: ADME, organism-based; set-up: dose 10 mg/kg, route oral
# [21] = Drug level in ICR mouse brain at 10 mg/kg, po after 2 hrs by HPLC/MS/MS analysis; assay type: ADME, organism-based; set-up: dose 10 mg/kg, route oral; settings: read-out: Drug uptake
# [22] = AUC (0 to t) in ICR mouse at 5 mg/kg, iv; assay type: ADME, organism-based; set-up: dose 5 mg/kg, route intravenous; settings: plasma; procedure, shortened: as §1
# [23] = Plasma concentration in ICR mouse at 5 mg/kg, iv after 4 hrs by HPLC/MS/MS analysis; assay type: ADME, organism-based; set-up: dose 5 mg/kg, route intravenous
# [24] = Plasma concentration in ICR mouse at 10 mg/kg, po after 2 hrs by HPLC/MS/MS analysis; assay type: ADME, organism-based; set-up: dose 10 mg/kg, route oral
# [25] = Tmax in ICR mouse at 5 mg/kg, iv; assay type: ADME, organism-based; set-up: dose 5 mg/kg, route intravenous; settings: in vivo
# [26] = Plasma concentration in ICR mouse at 10 mg/kg, po after 0.25 hrs by HPLC/MS/MS analysis; assay type: ADME, organism-based; set-up: dose 10 mg/kg, route oral
# Nucleic Acid [27] = experiment: Ratio of drug level in brain to plasma in ICR mouse at 5 mg/kg, iv after 0.5 hrs by HPLC/MS/MS analysis; assay type: ADME, organism-based; set-up: dose 5 mg/kg, route intravenous
# [28] = Plasma concentration in ICR mouse at 10 mg/kg, po after 6 hrs by HPLC/MS/MS analysis; assay type: ADME, organism-based; set-up: dose 10 mg/kg, route oral
# Nucleic Acid [29] = experiment: Ratio of drug level in brain to plasma in ICR mouse at 10 mg/kg, po after 0.25 hrs by HPLC/MS/MS analysis; assay type: ADME, organism-based; set-up: dose 10 mg/kg, route oral
# Nucleic Acid [30] = experiment: Ratio of drug level in brain to plasma in ICR mouse at 5 mg/kg, iv after 0.083 hrs by HPLC/MS/MS analysis; assay type: ADME, organism-based; set-up: dose 5 mg/kg, route intravenous
# [31] = Drug level in ICR mouse brain at 10 mg/kg, po after 0.25 hrs by HPLC/MS/MS analysis; assay type: ADME, organism-based; set-up: dose 10 mg/kg, route oral; settings: read-out: Drug uptake
# Rattus norvegicus [32] = experiment: Antiinflammatory activity in Wistar albino rat assessed as inhibition of carrageenan-induced paw edema at 30 mg/kg intragastrically administered 1 hr before carrageenan challenge measured after 1 to 24 hrs post carrageenan challenge by plethysmometer; assay type: functional, organism-based
# Procedure, shortened: (§2)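 Male Wistar albino rats, 140–160 g, eight per group, dosed i.g. as a suspension in 0.5% CMC; controls get 0.5% CMC only. 1 h later, 0.1 ml of 0.1% carrageenan in 0.9% NaCl is injected into the sub-plantar region of the right hind paw. Paw volume is read by plethysmometer hourly to 6 h and at 24 h. Inhibition (%) = (Vc − Vt)/Vc × 100 on mean volume increase; mean ± SEM.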
# [33] = AUC (0 to infinity) in ICR mouse at 5 mg/kg, iv; assay type: ADME, organism-based; set-up: time infinity, dose 5 mg/kg, route intravenous; settings: plasma; procedure, shortened: as §1
# [34] = Plasma concentration in ICR mouse at 5 mg/kg, iv after 0.25 hrs by HPLC/MS/MS analysis; assay type: ADME, organism-based; set-up: dose 5 mg/kg, route intravenous
# Rattus norvegicus [35] = experiment: Antiinflammatory activity in Wistar albino rat assessed as inhibition of carrageenan-induced paw edema at 33.6 mg/kg, ig administered 1 hr before carrageenan challenge measured after 1 to 24 hrs post carrageenan challenge by plethysmometer; assay type: functional, organism-based; procedure, shortened: as §2
# [36] = Tmax in ICR mouse at 10 mg/kg, po; assay type: ADME, organism-based; set-up: dose 10 mg/kg, route oral; settings: in vivo
# [37] = Plasma concentration in ICR mouse at 5 mg/kg, iv after 8 hrs by HPLC/MS/MS analysis; assay type: ADME, organism-based; set-up: dose 5 mg/kg, route intravenous
# [38] = Drug level in ICR mouse brain at 10 mg/kg, po after 0.5 hrs by HPLC/MS/MS analysis; assay type: ADME, organism-based; set-up: dose 10 mg/kg, route oral; settings: read-out: Drug uptake
# [39] = Plasma concentration in ICR mouse at 5 mg/kg, iv after 6 hrs by HPLC/MS/MS analysis; assay type: ADME, organism-based; set-up: dose 5 mg/kg, route intravenous
# [40] = Plasma concentration in ICR mouse at 5 mg/kg, iv after 1 hr by HPLC/MS/MS analysis; assay type: ADME, organism-based; set-up: dose 5 mg/kg, route intravenous
# [41] = AUC (0 to t) in ICR mouse at 10 mg/kg, po; assay type: ADME, organism-based; set-up: dose 10 mg/kg, route oral; settings: plasma; procedure, shortened: as §1
# [42] = Drug level in ICR mouse brain at 10 mg/kg, po after 0.083 hrs by HPLC/MS/MS analysis; assay type: ADME, organism-based; set-up: dose 10 mg/kg, route oral; settings: read-out: Drug uptake
# [43] = Drug level in ICR mouse brain at 10 mg/kg, po after 4 hrs by HPLC/MS/MS analysis; assay type: ADME, organism-based; set-up: dose 10 mg/kg, route oral; settings: read-out: Drug uptake
# [44] = Drug level in ICR mouse brain at 10 mg/kg, po after 1 hr by HPLC/MS/MS analysis; assay type: ADME, organism-based; set-up: dose 10 mg/kg, route oral; settings: read-out: Drug uptake
compound,measurement,setting,value
CC(C)Cc1ccc([C@H](C)C(=O)O)cc1 [DEXIBUPROFEN],concentration at 0.5 h,[1],19800 ng/mL
same,MRT inf,[2],76.8 min
same,BPR,Nucleic Acid [3],0.031 mL/g
same,Cmax,[4],34600 ng/mL
same,concentration at 0.083 h,[5],34600 ng/mL
same,concentration at 0.5 h,[6],613 ng/g
same,concentration at 0.5 h,[7],34400 ng/mL
same,BPR,Nucleic Acid [8],0.033 mL/g
same,concentration at 2 h,[9],3930 ng/mL
same,concentration at 0.083 h,[10],1260 ng/g
same,concentration at 0.25 h,[11],598 ng/g
same,concentration at 1 h,[12],24000 ng/mL
same,BPR,Nucleic Acid [13],0.032 mL/g
same,AUC(0-inf),[14],81600 ng·h/mL
same,MRT inf,[15],101 min
same,concentration at 1 h,[16],251 ng/g
same,BPR,Nucleic Acid [17],0.031 mL/g
same,concentration at 4 h,[18],5260 ng/mL
same,concentration at 2 h,[19],123 ng/g
same,concentration at 8 h,[20],336 ng/mL
same,concentration at 2 h,[21],340 ng/g
same,AUC(0-t),[22],33900 ng·h/mL
same,concentration at 4 h,[23],927 ng/mL
same,concentration at 2 h,[24],15800 ng/mL
same,Tmax,[25],4.8 min
same,concentration at 0.25 h,[26],33600 ng/mL
same,BPR,Nucleic Acid [27],0.032 mL/g
same,concentration at 6 h,[28],1070 ng/mL
same,BPR,Nucleic Acid [29],0.029 mL/g
same,BPR,Nucleic Acid [30],0.037 mL/g
same,concentration at 0.25 h,[31],999 ng/g
same,inhibition,Rattus norvegicus [32],Active
same,AUC(0-inf),[33],34500 ng·h/mL
same,concentration at 0.25 h,[34],19400 ng/mL
same,inhibition,Rattus norvegicus [35],Active
same,Tmax,[36],4.8 min
same,concentration at 8 h,[37],354 ng/mL
same,concentration at 0.5 h,[38],1130 ng/g
same,concentration at 6 h,[39],334 ng/mL
same,concentration at 1 h,[40],9960 ng/mL
same,AUC(0-t),[41],81100 ng·h/mL
same,concentration at 0.083 h,[42],1340 ng/g
same,concentration at 4 h,[43],127 ng/g
same,concentration at 1 h,[44],721 ng/g
